# “And” between values parts separate entries of the source, which are not always exact repeats. Equal entries are not always repeated. Out of some 340,000 compounds screened, about 3,000 (0.88%) were called active.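 How the source made its calls: active means inhibition above about 50% at 20 µM (limit read from the data); inactive means the rest.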 The entries come from a sample that favours actives as a whole.
# Biological target: Carboxy-terminal domain RNA polymerase II polypeptide A small phosphatase 1 (Homo sapiens) (UniProt Q9GZU7)
# Sequence (Q9GZU7 76-261 limits assumed): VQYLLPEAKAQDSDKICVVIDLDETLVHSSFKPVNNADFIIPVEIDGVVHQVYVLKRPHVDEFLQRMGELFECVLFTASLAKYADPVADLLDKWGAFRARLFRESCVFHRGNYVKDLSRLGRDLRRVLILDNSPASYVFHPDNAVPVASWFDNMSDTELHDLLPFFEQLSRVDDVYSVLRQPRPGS
# Assay: Scp-1 phosphatase inhibitors, primary screen, biochemical, colorimetric, uHTS (AID 493091);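 further: plate controls were DMSO wells with enzyme for no effect and wells lacking enzyme for full effect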
# Settings: Recombinant Scp1, phosphopeptide, malachite green phosphate absorbance; at 20 µM; stronger effect = higher value
# In short: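 Test system: SCP-1 phosphatase catalytic domain, residues 76-261; measured by: colorimetric phosphate reagent with accelerator and stabiliser, absorbance at 630 nm; timing: enzyme reaction 45 min at room temperature, colour 5 min, stabilisation 30 min; also added: Phosphorylated 17-residue peptide substrate; compound dosing: one concentration, 20 µM, with 1.0% DMSO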
row,SMILES,inhibition
1,C[C@H](CO)N1C[C@H](C)[C@H](CN(C)C(=O)Nc2ccc(C(F)(F)F)cc2)Oc2c(NC(=O)c3ccncc3)cccc2C1=O,88% (active)
2,CC(C)(C)OC(=O)NCCCCCNC(=O)c1[nH]cnc1C(=O)Nc1nccs1,-11.3% (inactive)
3,O=C(CNC(=O)C12CC3CC(CC(C3)C1)C2)OCC(=O)N1CCCCC1,-0.76% (inactive)
4,Cc1cc(C)n(CCNCc2c(C(=O)N3C[C@@H](C)O[C@@H](C)C3)nc3ccc(Cl)cn23)n1,-3.38% (inactive)
5,Cc1ccc(S(=O)(=O)c2c[nH]c3ccc(Cl)cc3c2=O)cc1,30.5% (inactive)
6,C#CCOCCOCCOCCNc1nc(N2CCN(C(=O)Cn3cc(CCO)nn3)CC2)nc(N2CCN(C(=O)Cn3cc(CCCN=C(N)N)nn3)CC2)n1,4.14% (inactive)
7,N/C(=N\OC(=O)c1ccc2c(c1)OCO2)c1ccc(Br)cc1,-3.74% (inactive)
8,CC1=NN(C(=O)CCc2ccccc2O)C(O)(C(F)(F)F)C1 (stereo not given),63% (active)
9,Cc1cc(C)cc(C(=O)NC2C(=O)N3C(C(=O)O)=C(CSc4nnc(C)s4)CSC23)c1 (stereo not given),4.73% (inactive)
10,C[C@H](CO)N1C[C@H](C)[C@@H](CN(C)C(=O)Nc2ccc3c(c2)OCO3)Oc2c(cccc2N(C)C)C1=O,38.7% (inactive)
11,Cc1ccc(S(=O)(=O)NCC(=O)N2CCOCCOCCOCCOCC2)cc1,-7.08% (inactive)
12,O=C(OCC(=O)N1CCN(C(=O)c2ccco2)CC1)c1ccc(Cl)c(Cl)c1,-3.89% (inactive)
13,COc1ccc(Cl)cc1NC(=O)CCS(=O)(=O)c1cc2c(cc1C)NC(=O)CO2,-1.24% (inactive)
14,Cc1ccsc1-c1nc(CSCC(=O)NCCN2CCCC2)c(C)o1,-6.12% (inactive)
15,C[C@@H]1CN([C@@H](C)CO)C(=O)c2cc(NC(=O)C3CC3)ccc2O[C@H]1CN(C)C,-8.19% (inactive)
16,OC1CSc2nc3ccccc3n2C1 (stereo not given),-14.6% (inactive)
17,COc1ccc(NC(=O)CN(C)C(=O)/C=C/c2cn(Cc3ccccc3)nc2-c2cccnc2)cc1,97.8% (active)
18,CCOc1cc(C2/C(=C(/O)c3ccc(S(=O)(=O)N4CCCCC4)cc3)C(=O)C(=O)N2CCOC)ccc1O (stereo not given),1.05% (inactive)
19,Cn1c2ccccc2c(=O)c2c(=O)n(Cc3ccco3)c(COc3ccccc3)nc21,92.9% (active)
20,Cc1ccc(N2C(=O)CC(Nc3cccc4ccccc34)C2=O)cc1 (stereo not given),-3.84% (inactive)
21,CC1(C)CCc2nc(SCc3ccccc3)c(C#N)cc2C1,-11.5% (inactive)
22,CC1C(=O)N2CCCc3cc(S(=O)(=O)NCc4ccc(F)cc4)cc1c32 (stereo not given),-5.8% (inactive)
23,O=C(CCNC(=O)c1ccccc1Cl)NN=Cc1ccco1,10.6% (inactive)

row,SMILES,inhibition
1,COc1cccc(CNC(=O)CN(C)S(=O)(=O)c2ccc3c(c2)c(=O)n(C)c(=O)n3C)c1,-11.9% (inactive)
2,COc1ccc(NS(=O)(=O)c2cccc3nsnc23)cc1Cl,-12.1% (inactive)
3,N#Cc1ccccc1CN1C(=O)S/C(=C/c2cccn2-c2cccc(C(=O)O)c2)C1=O,70.5% (active)
4,O=C1NN(c2ccccc2)C(=O)/C1=C/c1ccc(-c2cccc(C(=O)O)c2)o1,52% (active)
5,O=C(CNC(=O)c1ccc(Br)o1)Nc1ccccc1,-5.1% (inactive)
6,Nc1ccccc1SC(C[N+](=O)[O-])c1ccccc1 (stereo not given),2.72% (inactive)
7,CCOc1ccc(S(=O)(=O)N/N=C(\C)c2ccc(Cl)c(Cl)c2Cl)cc1,-6.85% (inactive)
8,O=C(NCc1cccc(Cl)c1)C1CCN(c2nnc(N3CCCC3=O)s2)CC1,-6.55% (inactive)
9,Cc1c(C)c2ccc(OCC(=O)N3CCC(C(=O)O)CC3)c(C)c2oc1=O,1.4% (inactive)
10,CC/C(=C(/c1ccccc1)c1ccc(OCC[N+](C)(C)C)cc1)c1ccccc1,67.4% (active)
11,CNc1[nH]ncc1[N+](=O)[O-],-7.97% (inactive)
12,CCN(C(=O)COc1ccc(C(=O)c2ccccc2)cc1)c1ccccc1,-3.83% (inactive)
13,CCN(CC)C(=O)Oc1ccc(OC(=O)N(CC)CC)cc1,7.37% (inactive)
14,Cc1ccc(-c2nc(CS(=O)CC(=O)N3CCN(c4ncccn4)CC3)c(C)o2)cc1 (stereo not given),13.2% (inactive)
15,C=CCn1c(=S)[nH]c2scc(-c3ccco3)c2c1=O,67.9% (active)
16,CC1CC(C)CN(C/C=C/c2ccccc2[N+](=O)[O-])C1 (stereo not given),-6.48% (inactive)
17,Cc1ccccc1C(=O)NCC(c1ccco1)N1CCc2ccccc21 (stereo not given),3.6% (inactive)
18,CCC(C)OC(=O)C(C)Oc1ccc(-c2ccccc2)cc1 (stereo not given),0.19% (inactive)
19,CCOc1cc(NC(=O)CCl)c(OCC)cc1NC(C)=O,-1.31% (inactive)
20,Cc1ccc(OC(=O)c2ccccc2C(=O)OCC(F)(F)C(F)F)cc1,-9.39% (inactive)
21,O=C(COC(=O)CSc1ccccc1)Nc1ccc(F)cc1F,-2.71% (inactive)
22,Cc1noc(C)c1NC(=O)Nc1ccc2c(c1)C(=O)N([C@H](C)CO)C[C@H](C)[C@@H](CN(C)C(=O)Nc1ccc(C(F)(F)F)cc1)O2,50.3% (active)
23,Cc1noc(C)c1NC(=O)Nc1cccc2c1O[C@H](CN(C)C(=O)Nc1ccccc1)[C@@H](C)CN([C@H](C)CO)C2=O,-8.19% (inactive)

row,SMILES,inhibition
1,O=C(CNCc1cccs1)Nc1cc(S(=O)(=O)N2CCCC2)ccc1Cl,1.26% (inactive)
2,Cc1c(CCOC(=O)CC23CC4CC(CC(C)(C4)C2)C3)sc[n+]1Cc1ccc([N+](=O)[O-])cc1,12.7% (inactive) and 5.4% (inactive)
3,CCn1c(=O)n(CC)c2cc(N3CCCC3)c(NC(=O)c3ccccc3Br)cc21,-2.26% (inactive)
4,O=C(COC(=O)c1ccc(F)cc1F)Nc1ncccn1,87% (active)
5,O=C(Cc1ccc([N+](=O)[O-])cc1)N/N=C/c1ccco1,-11.8% (inactive)
6,COC(=O)c1ccccc1NC(=O)C1(S(=O)(=O)c2ccc(Cl)cc2)CC1,82.2% (active)
7,C=CCOc1ccc(/C=C/C(=O)OCC(=O)NC(C)c2ccc(F)cc2)cc1 (stereo not given),1.27% (inactive)
8,C=CCOc1c2ccc(C(=O)N(CC)c3ccc(OC)cc3)cc2nn1C,-2.27% (inactive)
9,CC(=O)c1cccc(NC(=O)N2CCCC2C(=O)NCCc2ccccc2)c1 (stereo not given),-7.73% (inactive)
10,COc1ccc(Cl)cc1C=CC=Nc1ccc(S(N)(=O)=O)cc1,-0.31% (inactive)
11,O=C(c1ccc(CS(=O)(=O)c2ccccc2)o1)N1CCN(c2ccccc2)CC1,62.1% (active)
12,COc1cccc(CC(=O)OCC(=O)NCc2ccc3c(c2)OCO3)c1,64.5% (active)
13,C#CCOCCOCCOCCNc1nc(N2CCN(C(=O)C([C@@H](C)O)n3cc([C@@H](N)CCCCN)nn3)CC2)nc(N2CCN(C(=O)[C@H](CCCCN)n3cc(CN)nn3)CC2)n1 (stereo not given in full),-0.3% (inactive)
14,O=C(CSc1nnc(N2CCOCC2)n1-c1cccc(F)c1)N1CCN(c2ccccn2)CC1,-3.89% (inactive)
15,COCCNC(=O)C(OC(=O)c1cccs1)c1ccc(F)cc1 (stereo not given),-8.1% (inactive)
16,O=C(COC(=O)c1ccco1)NCc1ccc(Cl)cc1,-4.57% (inactive)
17,O=C(NN=Cc1ccccc1O)NN=Cc1ccccc1O,85.7% (active)
18,Cc1ccc(C)c(NC(=S)NNC(=S)Nc2ccc(C(C)C)cc2)c1,3.22% (inactive)
19,COc1ccc(S(=O)(=O)NCCCCOc2ccc(Cl)cc2)cc1,-3.96% (inactive)
20,CCOC(=O)CNC(=O)c1nn(-c2cccc(OC)c2)c(=O)c2ccccc12,1.07% (inactive)
21,COc1ccc2oc(C(=O)NCC(Cc3ccccc3)N(C)C)c(C)c2c1 (stereo not given),-2.96% (inactive)
22,O=C(COC(=O)c1cccnc1Cl)NC12CC3CC(CC(C3)C1)C2,-2.71% (inactive)
23,Cc1nnc2n1N=C(c1ccc3c(c1)NC(=O)CO3)CS2,-2.49% (inactive)

row,SMILES,inhibition
1,O=C(O)c1ccc(NS(=O)(=O)c2cccc3nsnc23)cc1,-2.95% (inactive)
2,Cc1c(Cl)c([N+](=O)[O-])nn1CCCC(=O)NC(C)c1ccccc1 (stereo not given),-27.1% (inactive)
3,CCCC(C(=O)N1CCOCC1)N1C(=O)C2C3C=CC(C3)C2C1=O (stereo not given),1.46% (inactive)
4,CCOc1ccccc1/C=c1\sc2nc(-c3ccco3)nn2c1=O,78% (active)
5,COC(=O)c1sccc1NC(=O)CSc1ccccc1NS(=O)(=O)c1cc(Cl)ccc1Cl,-13.4% (inactive)
6,CC(=O)N1CCN(S(=O)(=O)c2cccc(C(=O)NC3CCC(C)CC3)c2)CC1 (stereo not given),5.39% (inactive)
7,O=C(N/N=C/c1ccc(Br)o1)c1cncc(Br)c1,0.65% (inactive)
8,CCOC(=O)C1=C(NC(=S)NC(=O)c2ccccc2)c2ccccc2CC1(C)C,-6.2% (inactive)
9,Cc1ccc(CCCOC(=O)C[N+]2(C)CCCCC2)cc1,4.77% (inactive)
10,O=C(NCCCc1ccccc1)C1CCC(CNc2c(N3CCCCC3)c(=O)c2=O)CC1 (stereo not given),-5.39% (inactive)
11,COc1ccc(CC(=O)N2N=C(C)CC2(O)C(F)(F)F)cc1 (stereo not given),-2.15% (inactive)
12,C=C(C)C(=O)Nc1cccc(C2=NOC3(C2)C[C@H](C(N)=O)N(C(=O)C(c2ccccc2)c2ccccc2)C3)c1 (stereo not given in full),70.2% (active)
13,CN(C(=O)CSc1nnc(-c2c[nH]c3ccccc23)o1)C1CCS(=O)(=O)C1 (stereo not given),-5.57% (inactive)
14,COc1ccccc1CNC(=O)c1ccc(CS(=O)(=O)c2ccccc2)o1,-4.06% (inactive)
15,Cn1c(=O)c2cc(S(=O)(=O)NCCC(=O)Nc3ccc(F)cc3F)ccc2n(C)c1=O,-3.26% (inactive)
16,CCCCSc1nnc(-c2ccc(C)cc2)o1,81.5% (active)
17,O=C(C[n+]1cc(Br)cc2ccccc21)c1ccc(F)cc1,-4.19% (inactive)
18,COc1ccc(OC)c(NC(=O)CSc2nc(N)c(-c3ccccc3)c(=O)[nH]2)c1,3.19% (inactive)
19,Cc1coc2cc3oc(=O)c(CCC(=O)O)c(C)c3cc12,-1.97% (inactive)
20,CCOc1ccc2nc(N(CCCN(C)C)C(=O)c3ccc(C(=O)c4ccccc4)cc3)sc2c1,65% (active)
21,CCN(CC)S(=O)(=O)c1ccc(N2CCOCC2)c(NC(=O)C2COc3ccccc3O2)c1 (stereo not given),-9.66% (inactive)

# Source: PubChem BioAssay AID493091 (Sanford-Burnham Center for Chemical Genomics, 2011)
